Compounds with a hit are over-represented: about 3% of the library has one in this group of screens.
SENP6 inh: blocks the human protease SENP6; Q9GZR1; Recombinant SENP6 catalytic domain, aminoluciferin luminescence; inhibition, % at 10 µM; actives 1.8% (n = 330,000);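 active = inhibition above about 50% at the single tested dose, limit read from the data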
Target sequence (Q9GZR1 628-1112 limits assumed): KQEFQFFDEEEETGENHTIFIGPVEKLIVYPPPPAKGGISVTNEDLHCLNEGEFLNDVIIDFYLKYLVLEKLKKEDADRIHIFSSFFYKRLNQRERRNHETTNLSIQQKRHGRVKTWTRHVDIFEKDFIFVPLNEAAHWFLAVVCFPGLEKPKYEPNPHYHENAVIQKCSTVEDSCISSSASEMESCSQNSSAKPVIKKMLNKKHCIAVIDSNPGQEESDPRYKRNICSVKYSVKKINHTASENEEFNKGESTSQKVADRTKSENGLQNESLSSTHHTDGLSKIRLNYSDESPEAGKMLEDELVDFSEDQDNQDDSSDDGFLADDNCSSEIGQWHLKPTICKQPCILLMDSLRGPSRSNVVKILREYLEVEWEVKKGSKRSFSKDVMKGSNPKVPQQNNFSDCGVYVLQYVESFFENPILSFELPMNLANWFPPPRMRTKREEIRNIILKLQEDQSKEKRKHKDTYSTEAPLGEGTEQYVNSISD
Apaf1 inhib: blocks human Apaf-1 apoptosome activity; O14727; reconstituted apoptosome caspase-3 activity, DEVD-Rh110 fluorescence; inhibition, % at 20 µM; actives 0.71% (n = 330,000); AID 489030; active = inhibition of at least 40% at 20 µM
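System – cell-free apoptosome with Apaf-1, procaspase-3 and caspase-9 · Buffer or medium – pH 7.5 Hepes buffer with CHAPS, BSA, DTT · Also added – cytochrome c with DEVD-Rh110 · Times – 30 min compound preincubation, 50 min activation, room temperature · Technique – Rh110 fluorescence intensity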
SENP8 block-1: SENP8 protease inhibition; purified SENP8, Z-RLRGG-aminoluciferin cleavage, luminescence; inhibition, % at 10 µM; Q96LD8; actives 1.2% (n = 330,000); in the data active = inhibition above about 50%
UBC13 polyUb: human UBC13 polyubiquitination inhibition; P61088; UBC13 polyubiquitin chain formation, TR-FRET; inhibition, % at 20 µM; actives 0.47% (n = 330,000); AID 485273; in the data active = inhibition above about 45%, passing the limit was not always enough
SENP7 inh: inhibitors of human SENP7 protease; Q9BQF6; recombinant SENP7, Z-RLRGG-aminoluciferin luminescence, 40 min; inhibition, % at 5 µM; actives 1.5% (n = 330,000);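 active = inhibition above about 50% at the single test dose, limit read from the data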
SENP8 block-2: inhibitors of human SENP8 protease; actives 0.64% (n = 360,000); recombinant SENP8, Nedd8 substrate fluorescence; AID 602440; Q96LD8; inhibition, % at 20 µM; in the data active = inhibition mostly above about 40%, no sharp cut-off; inactive = mostly below about 27%
Apaf-1 inh conf2: confirmation of Apaf-1 inhibitors; actives 25% (n = 1,800); inhibition, % at 20 µM; shares compounds with Apaf1 inhib; AID 504614; reconstituted apoptosome, caspase-3 DEVD-Rh110 fluorescence;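 active = mean inhibition of at least 40% at 20 µM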
Rh110 quench: interferes with Rh110 fluorescence, flagging false Apaf-1 inhibitors; AID 504615; Rh110 fluorescence interference, quenched caspase reaction; activation (fluorescence interference), % at 20 µM; shares compounds with Apaf1 inhib; 1,800 tested, under 10 active;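 active = signal rise of 40% or more at 20 µM, treated as a fluorescence artifact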
Fluor interf inh: Apaf-1 inhibitor counter-screen fluorescence artifact. IC50, µM. fluorescence interference counterscreen, Apaf-1 assay format. 460 tested, under 10 active. shares compounds with Apaf1 inhib; call rule not given here
Numbers stand for hits; . = inactive; / = not tested or not shown.

SMILES	SENP6 inh	Apaf1 inhib	SENP8 block-1	UBC13 polyUb	SENP7 inh	SENP8 block-2	Apaf-1 inh conf2	Rh110 quench	others
COc1ccccc1NC(=O)CS(=O)(=O)c1cn(CC(=O)N2CCOCC2)c2ccccc12	.	.	.	.	.	.	/	/
Cc1cccc(CC(=O)NCCn2c(C)cc3ccccc32)c1	.	41	.	.	.	.	.	.
CN1CCN(C2=C(NS(=O)(=O)c3ccccc3)C(=O)c3ccccc3C2=O)CC1	.	79	.	.	.	.	45	.	Fluor interf inh=.
Cc1cc[n+](CC(=O)Nc2ccccc2)cc1	.	.	.	.	.	.	/	/
O=C(CCNC(=O)c1ccc(Cl)cc1)NCCCN1CCOCC1	.	48	.	.	.	.	.	.
COc1ccc(NS(=O)(=O)c2cccc(C(=O)N3CCCCCCC3)c2)cc1	.	45	.	.	.	.	.	.
COc1ccc(Br)c(C(=O)Nc2nc3ccccc3[nH]2)c1	.	.	.	.	.	.	/	/
COc1cccc(CN(C)C(=O)c2ccc(C)c(S(=O)(=O)N3CCCCC3)c2)c1	.	40	.	.	.	.	.	.
COc1cc(CCc2ccccc2)c(C(=O)O)c(O)c1C/C=C(/C)CCC=C(C)C	/	43	/	/	.	.	.	.
CN(C)c1cccc2cccc(N(C)C)c12	.	89	.	.	.	.	.	.
COc1ccc(C(=O)NC2CCN(Cc3c(F)cccc3Cl)CC2)cc1OC	.	.	.	.	.	.	/	/
N/C(=N\OC(=O)c1ccc(F)cc1)c1cccc([N+](=O)[O-])c1	.	.	.	.	.	.	/	/
C[C@H](NC(=O)c1ccco1)C(=O)N1CCCC1	.	.	.	.	.	.	/	/
CC(O)CNC1c2ccccc2CC1O (centres undefined)	/	/	/	/	/	.	/	/
CCOc1ccc2nc(NC3=NC(c4ccc(OC)cc4)CC(=O)N3)nc(C)c2c1 (centres undefined)	.	79	.	.	.	.	70	.	Fluor interf inh=.
CN1CCN(c2cc3c(c4c2[nH]c2ccccc24)C(=O)CC(C)(C)C3)CC1	.	50	.	.	.	.	.	.
Cc1[nH]n(-c2ccccc2)c(=O)c1C(C[N+](=O)[O-])c1ccccc1Cl (centres undefined)	.	79	.	.	.	64	.	.
CCN(C[C@H]1N[C@@](C)(C(=O)OC)[C@H]2C(=O)N(C)C(=O)[C@@H]12)C(=O)Nc1ccc(C(F)(F)F)cc1	.	.	.	.	.	.	/	/
CN(C)c1ccc(/C=N/NC(N)=S)cc1[N+](=O)[O-]	.	.	.	.	.	.	/	/
O=C(NNC(=O)c1cc2cc(Br)ccc2oc1=O)c1ccc(O)cc1O	.	.	.	.	.	.	/	/
CCOc1cccc(CNc2ccc(O)cc2)c1OCc1ccccc1Cl	.	97	.	.	55	.	.	.
CN(C)S(=O)(=O)c1ccc(NC(=O)CN2CCCC2c2ccc3c(c2)OCCCO3)cc1 (centres undefined)	.	46	.	.	.	.	.	.
COc1cccc(-c2cn3nc4c(nc3n2)CCCC4)c1	.	53	.	.	.	.	.	.
O=C1C(NS(=O)(=O)c2ccc(Cl)cc2)=C(N2CCCCC2)C(=O)c2ccccc21	.	72	.	.	.	46	42	.	Fluor interf inh=.
CCC1CCc2sc(C(=O)NCC(c3ccccc3OC)N3CCCC3)cc2C1 (centres undefined)	.	49	.	.	.	.	.	.
COc1ccc(NC(=O)Nc2ccc(O)c3ccccc23)cc1	.	52	.	.	.	/	.	.
Cc1ccc(S(=O)(=O)N/N=C/c2ccc3nccnc3c2)cc1	.	.	.	.	.	.	/	/
CCC(CO)Oc1cc(NCc2ccccc2OC)c2ncn(C(C)C)c2c1 (centres undefined)	.	61	.	.	.	.	.	.
CCOc1ccccc1NC(=O)NCc1ccc(F)cc1	.	.	.	.	.	.	/	/
CC(CNC(=O)Cn1ccc(N)nc1=O)c1ccccc1 (centres undefined)	.	.	.	.	.	.	/	/
